We go through 2 compounds from ChEMBL document CHEMBL1141109, “Synthesis of an estrogen receptor beta-selective radioligand: 5-[18F]fluoro-(2R,3S)-2,3-bis(4-hydroxyphenyl)pentanenitrile and comparison of in vivo distribution with 16alpha-[18F]fluoro-17beta-estradiol” (J Med Chem, 2005).

Data set [1] is described as follows: Biodistribution of [18F]FES in beta estrogen receptor knock out mouse thymus after 2 h; (n=3). It counts as ADME, organism-based. As to conditions: in vivo.
Data set [2] is described as follows: Biodistribution of [18F]FES in beta estrogen receptor knock out mouse spleen after 1 h; (n=3). It counts as ADME, organism-based. The note with it: in vivo.
Data set [3] is described as follows: Biodistribution of [18F]FES in alpha estrogen receptor knock out mouse ovaries after 2 h; (n=3). It counts as ADME, organism-based, Female gonad. As to conditions: in vivo. In short, it runs like this: (§1)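 Female αERKO mice were rested 48 h after shipping and fed estrogen-free chow. They were staged by daily vaginal smears and studied in diestrus. Each received 13 µCi [18F]FES in 100 µL 10% ethanol/saline and was sacrificed at 30 min, 1 h or 2 h (n = 3 per time). Tissue uptake is given as %ID/g ± SD.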

Data set [4] can be described thus: Biodistribution of [18F]FES in alpha estrogen receptor knock out mouse kidney after 1 h; (n=3). It counts as ADME, organism-based. The note with it: in vivo. An outline of the steps: as §1
A short description of data set [5]: Biodistribution of [18F]-FES in alpha estrogen receptor knock out mouse bone after 2 h; (n=3). It counts as ADME, organism-based, Bone element. As to conditions: in vivo. An outline of the steps: as §1
Data set [6] is described as follows: Biodistribution of [18F]FES in beta estrogen receptor knock out mouse muscle after 30 min(n=2); mice in nonestrus stage. It counts as ADME, organism-based, Muscle tissue. As to conditions: in vivo, 0.5 h.
Data set [7] is described as follows: Biodistribution of [18F]FES in beta estrogen receptor knock out mouse liver after 1 h; (n=3). It counts as ADME, organism-based. The note with it: in vivo.
Data set [8] can be described thus: Biodistribution of [18F]FES in alpha estrogen receptor knock out mouse fat after 2 h; (n=3). It counts as ADME, organism-based, Adipose tissue. The note with it: in vivo. In short, it runs like this: as §1
The nature of data set [9]: Biodistribution of [18F]FES in beta estrogen receptor knock out mouse blood after 30 min(n=2); mice in nonestrus stage. It counts as ADME, organism-based. The note with it: in vivo, 0.5 h.
Data set [10] in a line: Biodistribution of [18F]-FES in alpha estrogen receptor knock out mouse liver after 1 h; (n=3). It counts as ADME, organism-based. As to conditions: in vivo. An outline of the steps:
as §1

A short description of data set [11]: Biodistribution of [18F]FES in alpha estrogen receptor knock out mouse uterus after 30 min; (n=3). It counts as ADME, organism-based. As to conditions: in vivo, 0.5 h.
Data set [12] in a line: Biodistribution of [18F]FES in beta estrogen receptor knock out mouse lung after 30 min; (n=3). As to conditions: in vivo, 0.5 h. It counts as ADME, organism-based.
Data set [13] is described as follows: Biodistribution of [18F]-FES in alpha estrogen receptor knock out mouse thymus after 30 min; (n=3). It counts as ADME, organism-based. The note with it: in vivo, 0.5 h. In short, it runs like this: (§2)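 Female αERKO mice rested 48 h after shipping and fed estrogen-free chow. Estrous stage was checked by daily vaginal smears, and mice were used in diestrus. Each received 13 µCi [18F]FES in 100 µL 10% ethanol/saline. Animals were sacrificed at 30 min, 1 h or 2 h (n = 3 each). Tissue uptake is reported as %ID/g ± SD.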

Data set [14] in a line: Biodistribution of [18F]-FES in alpha estrogen receptor knock out mouse muscle after 1 h; (n=3). It counts as ADME, organism-based, Muscle tissue. The note with it: in vivo. In short, it runs like this: as §1
Data set [15] is described as follows: Biodistribution of [18F]FES in beta estrogen receptor knock out mouse kidney after 2 h; (n=3). It counts as ADME, organism-based. As to conditions: in vivo.
A short description of data set [16]: Biodistribution of [18F]FES in alpha estrogen receptor knock out mouse brain after 30 min; (n=3). It counts as ADME, organism-based. As to conditions: in vivo, 0.5 h. In short, it runs like this: as §2
A short description of data set [17]: Biodistribution of [18F]-FEDPN in rat uterus after 2 h when given in tail vein; (n=5). It counts as ADME, organism-based. The note with it: in vivo, iv. In short, it runs like this:
(§3)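 Immature female Sprague–Dawley rats (<25 days old) anesthetized with isoflurane/O2. Given 20 µCi tracer by tail vein in 150 µL of 20% ethanol/saline. […] Killed at 30 min, 1 h or 2 h. Blood and organs blotted, weighed and gamma-counted against a standard dilution of the injectate. Reported as %ID/g ± SD, n=5.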

Data set [18] can be described thus: Biodistribution of [18F]FEDPN in rat lung after 30 min when given in tail vein; (n=5). It counts as ADME, organism-based. As to conditions: in vivo, iv, 0.5 h. An outline of the steps:
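Immature female Sprague–Dawley rats (<25 days old) under isoflurane/O2 got 20 µCi tracer in 150 µL 20% ethanol/saline by tail vein. […] Rats were killed at 30 min, 1 h or 2 h. Organs were blotted, weighed and gamma-counted against an injectate standard. Data are %ID/g ± SD, five rats per point.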

The nature of data set [19]: Biodistribution of [18F]FEDPN in beta estrogen receptor knock out mouse fat after 2 h; (n=3). It counts as ADME, organism-based, Adipose tissue. As to conditions: in vivo. An outline of the steps: (§4)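 αERKO and βERKO mice, staged by daily vaginal smears and kept on estrogen-free chow, were studied in a nonestrous stage. Each mouse received 11 μCi of tracer in 130 μL of 10% ethanol/saline. Mice were killed at 30 min, 1 h or 2 h (n = 3 each). Organs were removed, blotted, weighed and gamma-counted against an injectate standard. Uptake is given as %ID/g ± SD.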

Data set [20] is described as follows: Biodistribution of [18F]FEDPN in beta estrogen receptor knock out mouse kidney after 1 h; (n=3). It counts as ADME, organism-based. The note with it: in vivo. An outline of the steps: as §4
Data set [21] in a line: Biodistribution of [18F]FEDPN in beta estrogen receptor knock out mouse muscle after 30 min; (n=3). It counts as ADME, organism-based, Muscle tissue. As to conditions: in vivo, 0.5 h. In short, it runs like this: as §4
A short description of data set [22]: Biodistribution of [18F]-FEDPN in rat fat after 1 h when given in tail vein; (n=5). It counts as ADME, organism-based, Adipose tissue. As to conditions: in vivo, iv. An outline of the steps:
as §3

Data set [23] is described as follows: Biodistribution of [18F]FEDPN in beta estrogen receptor knock out mouse lung after 1 h; (n=3). It counts as ADME, organism-based. The note with it: in vivo. An outline of the steps: as §4
The nature of data set [24]: Biodistribution of [18F]FEDPN in beta estrogen receptor knock out mouse lung after 30 min; (n=3). It counts as ADME, organism-based. The note with it: in vivo, 0.5 h. An outline of the steps: as §4
Data set [25] can be described thus: Biodistribution of [18F]FEDPN in beta estrogen receptor knock out mouse fat after 30 min; (n=3). It counts as ADME, organism-based, Adipose tissue. The note with it: in vivo, 0.5 h. In short, it runs like this:
as §4

Data set [26] in a line: Biodistribution of [18F]FEDPN in alpha estrogen receptor knock out mouse heart after 2 h; (n=3). It counts as ADME, organism-based. The note with it: in vivo. In short, it runs like this: (§5)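 ERKO female mice (αERKO or βERKO), rested 48 h after shipping, placed on estrogen-free chow, and staged by daily vaginal smears. Injected in a nonestrous stage with 11 µCi [18F]FEDPN in 130 µL of 10% ethanol/saline. Killed at 30 min, 1 h or 2 h. Organs counted and reported as %ID/g ± SD, three animals per point.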

Data set [27] is described as follows: Biodistribution of [18F]-FEDPN in rat muscle after 1 hr block when given in tail vein; (n=5). It counts as ADME, organism-based, Muscle tissue. The note with it: in vivo, iv. An outline of the steps: as §3
Data set [28] is described as follows: Biodistribution of [18F]FEDPN in beta estrogen receptor knock out mouse heart after 30 min; (n=3). The note with it: in vivo, 0.5 h. It counts as ADME, organism-based. An outline of the steps: as §4
Data set [29] in a line: Biodistribution of [18F]FEDPN in beta estrogen receptor knock out mouse bone after 1 h; (n=3). It counts as ADME, organism-based, Bone element. The note with it: in vivo. An outline of the steps: as §4
The nature of data set [30]: Biodistribution of [18F]-FEDPN in alpha estrogen receptor knock out mouse brain after 2 h; (n=3). It counts as ADME, organism-based. The note with it: in vivo. In short, it runs like this: as §5
Data set [31] concerns the target Estrogen receptor (Mus musculus) (UniProt O08537+P19785). Description: Ratio of [18F]FEDPN uptake in uterus of ERbeta KO-mouse (diestrus) and ERalpha KO-mouse (nonestrus) after 2 hr.
A short description of data set [32]: Biodistribution of [18F]FEDPN in alpha estrogen receptor knock out mouse thymus after 1 h; (n=3). It counts as ADME, organism-based. As to conditions: in vivo. An outline of the steps: as §4
Data set [33] is described as follows: Biodistribution of [18F]FEDPN in beta estrogen receptor knock out mouse liver after 1 h; (n=3). It counts as ADME, organism-based. The note with it: in vivo. In short, it runs like this:
as §4

A short description of data set [34]: Biodistribution of [18F]FEDPN in alpha estrogen receptor knock out mouse brain after 30 min; (n=3). It counts as ADME, organism-based. The note with it: in vivo, 0.5 h. An outline of the steps:
as §5

A short description of data set [35]: Biodistribution of [18F]FEDPN in beta estrogen receptor knock out mouse heart after 1 h; (n=3). It counts as ADME, organism-based. The note with it: in vivo. In short, it runs like this: as §4
A short description of data set [36]: Biodistribution of [18F]-FEDPN in rat heart after 1 hr block when given in tail vein; (n=5). As to conditions: in vivo, iv. It counts as ADME, organism-based. In short, it runs like this:
as §3

Chain of Estrogen receptor (Mus musculus) (O08537 whole entry, looked up): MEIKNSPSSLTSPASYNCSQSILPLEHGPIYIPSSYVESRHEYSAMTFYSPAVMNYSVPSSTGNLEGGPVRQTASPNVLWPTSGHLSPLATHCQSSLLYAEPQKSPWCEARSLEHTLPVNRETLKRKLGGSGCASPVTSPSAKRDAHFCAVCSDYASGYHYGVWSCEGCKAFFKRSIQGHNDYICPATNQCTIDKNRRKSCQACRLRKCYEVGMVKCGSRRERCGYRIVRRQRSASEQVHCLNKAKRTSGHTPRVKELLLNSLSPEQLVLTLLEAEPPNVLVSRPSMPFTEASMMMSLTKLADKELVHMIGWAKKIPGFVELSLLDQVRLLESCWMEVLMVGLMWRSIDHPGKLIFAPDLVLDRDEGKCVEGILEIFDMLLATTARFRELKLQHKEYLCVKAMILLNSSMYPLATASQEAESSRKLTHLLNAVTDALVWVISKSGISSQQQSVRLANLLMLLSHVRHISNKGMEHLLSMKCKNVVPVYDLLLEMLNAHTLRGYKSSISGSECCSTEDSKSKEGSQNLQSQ
Chain of Estrogen receptor (Mus musculus) (P19785 whole entry, looked up): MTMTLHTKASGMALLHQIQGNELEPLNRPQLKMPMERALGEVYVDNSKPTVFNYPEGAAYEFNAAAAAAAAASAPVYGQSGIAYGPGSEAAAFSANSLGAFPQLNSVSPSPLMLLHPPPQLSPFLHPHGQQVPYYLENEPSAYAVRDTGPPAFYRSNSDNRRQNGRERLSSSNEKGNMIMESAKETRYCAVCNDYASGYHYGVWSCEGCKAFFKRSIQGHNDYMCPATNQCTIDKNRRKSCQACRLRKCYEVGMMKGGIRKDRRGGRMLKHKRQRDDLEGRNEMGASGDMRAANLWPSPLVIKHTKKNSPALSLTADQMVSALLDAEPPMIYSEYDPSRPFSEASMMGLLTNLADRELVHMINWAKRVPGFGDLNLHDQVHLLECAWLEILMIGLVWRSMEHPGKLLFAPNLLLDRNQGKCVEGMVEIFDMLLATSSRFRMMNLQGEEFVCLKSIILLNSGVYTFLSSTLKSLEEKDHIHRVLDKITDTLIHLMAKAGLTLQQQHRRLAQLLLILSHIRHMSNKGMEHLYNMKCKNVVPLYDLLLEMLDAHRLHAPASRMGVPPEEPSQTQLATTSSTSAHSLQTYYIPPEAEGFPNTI

Regarding `C[C@]12CC[C@@H]3c4ccc(O)cc4CC[C@H]3[C@@H]1C[C@@H](F)[C@@H]2O` [FLUOROESTRADIOL], the Biodistribution in data set [1] is recorded as 0.38 %ID/g; in data set [2], 0.91 %ID/g; in data set [3], 0.18 %ID/g; in data set [4], 1.07 %ID/g; in data set [5], 0.23 %ID/g; in data set [6], 1.89 %ID/g. Moreover, the Biodistribution is recorded as 5.85 %ID/g in data set [7]; 0.09 %ID/g in [8]; 0.73 %ID/g in [9]; 5.24 %ID/g in data set [10]; 2.4 %ID/g in data set [11]; 3.74 %ID/g in [12]. The Biodistribution in data set [13] was determined as 0.68 %ID/g; in data set [14], 0.18 %ID/g; in data set [15], 1.05 %ID/g; in data set [16] it was 0.41 %ID/g.
For `N#C[C@H](c1ccc(O)cc1)[C@@H](CCF)c1ccc(O)cc1`, the Biodistribution in data set [17] was found to be 0.28 %ID/g; in data set [18], 0.71 %ID/g; in [19], 0.09 %ID/g; in [20], 2.42 %ID/g; in data set [21], 1.45 %ID/g; in data set [22] it was 0.37 %ID/g. The Biodistribution was determined as 1.71 %ID/g in data set [23]; 5.38 %ID/g in data set [24]; 0.89 %ID/g in [25]; 0.25 %ID/g in [26]; 0.2 %ID/g in data set [27]; 1.6 %ID/g in data set [28]. For the same compound, the Biodistribution in data set [29] turned out to be 4.92 %ID/g; in data set [30], 0.28 %ID/g; in [32], 0.68 %ID/g; in data set [33], 3.79 %ID/g; in [34], 0.96 %ID/g; in data set [35], 0.43 %ID/g. Further, in [36], the Biodistribution is on record as 0.19 %ID/g. In addition, the Ratio in data set [31] is 1.29.
